The target in data set [1] is T1, 11-beta-hydroxysteroid dehydrogenase 1 (Homo sapiens, UniProt P28845). Nature of the data set: Inhibition of human 11beta-HSD1 expressed in Escherichia coli.
Data set [2] deals with 11-beta-hydroxysteroid dehydrogenase 1 (Mus musculus) (UniProt P50172). Nature of the data set: Inhibition of DIO mouse adipose tissue 11beta-HSD1 at 30 mg/kg 7 hrs post dose. The data set is classed as organism-based. Set-up: dose 30 mg/kg. The procedure, abridged: (§1)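 DIO mice received one oral 30 mpk dose in 1% Tween 80 / 0.2% hydroxypropyl methylcellulose, 3 mice per point. Liver, epididymal fat and brain were excised at 7 or 16 h, weighed, minced in about 5 volumes PBS and given cortisone at 10 final. Incubation was at 37 °C, 5% CO₂: liver 20 min, fat and brain 3 h. Cortisol was read by LC-MS; % inhibition is versus the vehicle group.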
11-beta-hydroxysteroid dehydrogenase 1 (Mus musculus), sequence (P50172 whole entry, looked up): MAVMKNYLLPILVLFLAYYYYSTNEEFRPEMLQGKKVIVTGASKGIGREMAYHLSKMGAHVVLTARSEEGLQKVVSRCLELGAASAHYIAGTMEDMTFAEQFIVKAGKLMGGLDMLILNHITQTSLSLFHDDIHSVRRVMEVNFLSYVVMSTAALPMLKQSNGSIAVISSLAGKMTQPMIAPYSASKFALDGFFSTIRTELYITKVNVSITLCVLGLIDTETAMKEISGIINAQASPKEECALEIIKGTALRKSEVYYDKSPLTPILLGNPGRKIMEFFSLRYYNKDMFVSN

Data set [3] has the same target. Nature of the data set: Inhibition of DIO mouse adipose tissue 11beta-HSD1 at 30 mg/kg 16 hrs post dose. The data set is classed as organism-based. More on the design: dose 30 mg/kg. The procedure, abridged:
as §1

For data set [4], the target named is T1, 11-beta-hydroxysteroid dehydrogenase 1. Nature of the data set: Inhibition of human 11beta-HSD1 expressed in HEK293 cells. It counts as cell-based.
In data set [5] the target is 11-beta-hydroxysteroid dehydrogenase 1 (Mus musculus, UniProt P50172). Nature of the data set: Inhibition of mouse 11beta-HSD1 expressed in Escherichia coli. The method, boiled down: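 Reductase-direction SPA. Total cortisone was 175 nM, including 75 nM ³H-cortisone, with NADPH cofactor in 50 mM Tris–HCl pH 7.2 and 1 mM EDTA. An NADPH regeneration system (1 mM G-6-P, 1 U/mL G-6-PDH) was included. Final enzyme was 0.015 mg/mL, keeping substrate consumption below 25%. The reaction ran 30 min at room temperature. ³H-cortisol was captured by anti-cortisol mAb and anti-mouse SPA beads, then scintillation-counted. IC50 came from % inhibition versus an uninhibited control, as the mean of two experiments.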
11-beta-hydroxysteroid dehydrogenase 1 (Mus musculus, UniProt P50172), sequence (P50172 whole entry): as the sequence (P50172 whole entry, looked up) above

Data set [6] is described as follows: Plasma clearance in mouse at 10 mg/kg. It counts as ADME, organism-based. Set-up: dose 10 mg/kg. The method, boiled down: (§2)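 Mouse PK: single 10 mg/kg doses given intravenously and orally; the parameters were calculated from these dosings.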
Data set [7] is described as follows: Stability in mouse liver microsomes after 30 min. Particulars: read-out: Stability. The data set is classed as ADME, Microsome. The method, boiled down:
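Compounds were incubated 30 min with mouse liver microsomes; the result is expressed as % parent remaining.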
In general terms: Liver microsomes are a subcellular fraction often used to study metabolism.

Data set [8] has as its target 11-beta-hydroxysteroid dehydrogenase 1 (Mus musculus) (UniProt P50172). Nature of the data set: Inhibition of DIO mouse brain 11beta-HSD1 at 30 mg/kg 16 hrs post dose. The data set is classed as organism-based. Set-up: dose 30 mg/kg. The method, boiled down:
as §1

Data set [9] in a line: Half life in mouse plasma at 10 mg/kg. The data set is classed as ADME, organism-based. More on the design: dose 10 mg/kg. The procedure, abridged: as §2
Data set [10] addresses 11-beta-hydroxysteroid dehydrogenase 1 (Mus musculus) (UniProt P50172). Description: Inhibition of DIO mouse liver 11beta-HSD1 at 30 mg/kg 7 hrs post dose. It counts as organism-based. More on the design: dose 30 mg/kg. The method, boiled down:
as §1

Data set [11] has the same target. Nature of the data set: Inhibition of DIO mouse brain 11beta-HSD1 at 30 mg/kg 7 hrs post dose. It counts as organism-based. More on the design: dose 30 mg/kg. The procedure, abridged: as §1
In data set [12] the target is T2, 11-beta-hydroxysteroid dehydrogenase type 2 (Mus musculus, UniProt P51661).
T2 sequence (P51661 whole entry): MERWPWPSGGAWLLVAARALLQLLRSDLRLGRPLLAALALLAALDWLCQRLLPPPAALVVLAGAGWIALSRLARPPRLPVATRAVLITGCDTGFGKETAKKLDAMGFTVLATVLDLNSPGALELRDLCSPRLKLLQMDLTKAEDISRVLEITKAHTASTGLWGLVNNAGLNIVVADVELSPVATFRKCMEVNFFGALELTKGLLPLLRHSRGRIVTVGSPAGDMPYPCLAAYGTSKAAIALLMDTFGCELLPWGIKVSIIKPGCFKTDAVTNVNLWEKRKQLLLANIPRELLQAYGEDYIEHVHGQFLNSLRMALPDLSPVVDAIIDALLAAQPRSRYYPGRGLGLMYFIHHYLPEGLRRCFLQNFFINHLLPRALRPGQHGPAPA
Description: Inhibition of mouse 11beta-HSD2.

Data set [13] is described as follows: Bioavailability in mouse plasma at 10 mg/kg. It counts as ADME, organism-based. The method, boiled down: as §2
For data set [14], the target named is T3, 11-beta-hydroxysteroid dehydrogenase type 2 (Homo sapiens, UniProt P80365).
T3 sequence (P80365 whole entry): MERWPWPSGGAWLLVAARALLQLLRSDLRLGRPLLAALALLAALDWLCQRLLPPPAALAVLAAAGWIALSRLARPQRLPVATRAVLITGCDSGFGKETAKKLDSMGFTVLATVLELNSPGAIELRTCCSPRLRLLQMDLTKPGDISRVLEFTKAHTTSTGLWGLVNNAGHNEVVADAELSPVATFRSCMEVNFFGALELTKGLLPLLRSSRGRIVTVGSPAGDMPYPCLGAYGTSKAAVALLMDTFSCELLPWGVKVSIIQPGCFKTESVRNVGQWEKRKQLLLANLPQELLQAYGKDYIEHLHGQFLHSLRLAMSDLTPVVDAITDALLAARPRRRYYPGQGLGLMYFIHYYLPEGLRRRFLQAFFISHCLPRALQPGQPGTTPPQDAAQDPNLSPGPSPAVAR
Description: Inhibition of human 11beta-HSD2.

The target in data set [15] is 11-beta-hydroxysteroid dehydrogenase 1 (Mus musculus) (UniProt P50172). Description: Inhibition of DIO mouse liver 11beta-HSD1 at 30 mg/kg 16 hrs post dose. It counts as organism-based. More on the design: dose 30 mg/kg. The procedure, abridged: as §1

T1 sequence (P28845 whole entry): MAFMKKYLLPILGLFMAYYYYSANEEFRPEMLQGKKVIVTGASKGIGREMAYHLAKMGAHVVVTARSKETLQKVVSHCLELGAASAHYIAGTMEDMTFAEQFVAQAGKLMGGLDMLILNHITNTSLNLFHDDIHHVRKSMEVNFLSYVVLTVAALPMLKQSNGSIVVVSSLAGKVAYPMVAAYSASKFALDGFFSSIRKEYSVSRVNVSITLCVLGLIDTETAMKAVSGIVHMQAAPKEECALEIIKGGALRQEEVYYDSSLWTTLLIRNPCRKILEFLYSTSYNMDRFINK

One may read the IC50 as the point on the concentration scale where inhibition reaches its midpoint. Read a high IC50 as a need for much substance. For orientation: inhibition means how much of the control response was suppressed. By clearance is commonly meant the rate of elimination divided by the concentration. The term half-life denotes the time in which the quantity being followed falls by half. A low value points to rapid decline. As usually defined, the bioavailability is dose-corrected exposure relative to a reference, in per cent. A lower bioavailability goes with poor availability. In the case of `CC(C)(Oc1ccc(Cl)cc1)C(=O)N[C@H]1C2C[C@@H]3C[C@H]1C[C@@](Cc1nnn[nH]1)(C2)C3`, the concentration for half-maximal inhibition (IC50) in [1] is 41 nM; in data set [4], 119 nM; in data set [5] it was 87 nM; in data set [12], 7000 nM; in data set [14] it was greater than 100000 nM. The inhibition worked out at 17% in [2]; 20% in [3]; 9% in data set [8]; 62% in [10]; 11% in data set [11]; 37% in data set [15]. In data set [6], this molecule showed a clearance of 20 mL/min/kg. For the same molecule, the remaining at 0.5 h in data set [7] came to 79%. In data set [9], this molecule gave a half-life of 2.3 h. In addition, in data set [13], the bioavailability turned out to be 39.7%.

Consider `CC(C)(Oc1ccc(-n2cccn2)cn1)C(=O)N[C@H]1C2C[C@@H]3C[C@H]1C[C@@](CC(N)=O)(C2)C3`, for which the IC50 in data set [1] is 5 nM; in data set [4], 38 nM; in data set [5] it was 11 nM; in [12] it was greater than 100000 nM; in [14], greater than 100000 nM. In addition, the remaining at 0.5 h in data set [7] turned out to be 83%.

Turning to `CC(C)(Oc1ccc(Cl)cc1)C(=O)N[C@H]1C2C[C@@H]3C[C@H]1C[C@@](CC(=O)O)(C2)C3`, the inhibition in [2] was 70%; in data set [3], 35%; in data set [10], 40%; in data set [15] it was 0%. For the same molecule, the IC50 in data set [5] stood at 92 nM; in data set [12] it was 20700 nM. For the same molecule, in data set [6], the clearance was 3.33 mL/min/kg. In addition, the remaining at 0.5 h in data set [7] was 94%. The same molecule showed a half-life in data set [9] of 2 h. For the same molecule, the bioavailability in [13] came to 96.1%.

`CN1CCN(c2ccc(OC(C)(C)C(=O)N[C@H]3C4C[C@@H]5C[C@H]3C[C@@](CC(N)=O)(C4)C5)nc2)CC1`: the half-maximal inhibitory concentration (IC50) in [1] was 185 nM; in [4], greater than 10000 nM; in data set [5] it was 519 nM; in data set [12], greater than 100000 nM; in data set [14] it was greater than 100000 nM.

`CC(C)(Oc1ccc(Cl)cc1)C(=O)N[C@H]1C2C[C@@H]3C[C@H]1C[C@@](c1ccno1)(C2)C3` showed an IC50 in data set [5] of 71 nM. Besides, in data set [7], the remaining at 0.5 h amounted to 30%.

With `CC(C)(Oc1ccc(Cl)cc1)C(=O)N[C@H]1C2C[C@@H]3C[C@H]1C[C@@](c1nc(C#N)c(N)o1)(C2)C3`, the IC50 is 146 nM in [1]; 306 nM in data set [4]; 205 nM in data set [5]; 50000 nM in [12]; greater than 100000 nM in [14]. For the same molecule, the remaining at 0.5 h in [7] was 25%.

Take `CNc1ccc(C(C)(C)C(=O)N[C@H]2C3C[C@@H]4C[C@H]2C[C@@](CC(N)=O)(C3)C4)cn1`: the half-inhibitory concentration (IC50) in [1] is 29 nM; in data set [4] it was 246 nM; in data set [5], 310 nM; in data set [12], greater than 100000 nM; in data set [14], greater than 100000 nM. For the same molecule, the remaining at 0.5 h in data set [7] came to 83%.

Take `CC(C)(Oc1ccc(Cl)cc1)C(=O)N[C@H]1C2C[C@@H]3C[C@H]1C[C@@](CCC(=O)O)(C2)C3`: the inhibition in [2] turned out to be 50%; in [3], 23%; in data set [8], 18%; in data set [10], 99%; in [11], 67%; in data set [15] it was 93%. Further, the IC50 was determined as 74 nM in [5] and 28000 nM in data set [12]. Moreover, the clearance in [6] is 13.3 mL/min/kg. For the same molecule, in [7], the remaining at 0.5 h came out at 78%. The molecule further had a half-life in data set [9] of 2.6 h. The same molecule showed a bioavailability in data set [13] of 86.3%.

In data set [5], `CC(C)(Oc1ccc(Cl)cc1)C(=O)N[C@H]1C2C[C@@H]3C[C@H]1C[C@@](c1nnc(N)[nH]1)(C2)C3` returned an IC50 of 53 nM. Besides, in data set [7], the remaining at 0.5 h worked out at 41%.

Regarding `CC(C)(Oc1ccc(Cl)cc1)C(=O)N[C@H]1C2C[C@@H]3C[C@H]1C[C@@](c1noc(=O)[nH]1)(C2)C3`, the values for the IC50 in data set [5] and in data set [12] were 101 nM and 100000 nM, respectively.

Turning to `CC(C)(Oc1ccc(N2CCOCC2)cn1)C(=O)N[C@H]1C2C[C@@H]3C[C@H]1C[C@@](CC(N)=O)(C2)C3`, the IC50 is 44 nM in data set [1]; 444 nM in data set [4]; 51 nM in data set [5]; greater than 100000 nM in data set [12]; greater than 100000 nM in data set [14]. Also, the remaining at 0.5 h in [7] worked out at 89%.

For the molecule `CC(C)(C(=O)N[C@H]1C2C[C@@H]3C[C@H]1C[C@@](CC(N)=O)(C2)C3)c1ccc(C#N)cn1`, the IC50 in [1] is 14 nM; in data set [4], 165 nM; in [5], 65 nM; in data set [12], 15000 nM; in data set [14], greater than 100000 nM. The remaining at 0.5 h in [7] was 100%.

For `CC(C)(Oc1ccc(Cl)cc1)C(=O)N[C@H]1C2C[C@@H]3C[C@H]1C[C@@](/C(N)=N/O)(C2)C3`, the inhibition in [2] is 92%; in [3], 67%; in data set [8], 79%; in data set [10], 89%; in [11], 85%; in data set [15], 84%. For the same molecule, the 50% inhibitory concentration (IC50) was 26 nM in [5] and greater than 100000 nM in data set [12]. Besides, the clearance in data set [6] is 76.7 mL/min/kg. Besides, the remaining at 0.5 h in [7] came out at 64%. Moreover, the half-life in data set [9] is 0.4 h. The bioavailability in data set [13] was found to be 61.6%.

As to `CC(C)(Oc1ccc(Br)cn1)C(=O)N[C@H]1C2C[C@@H]3C[C@H]1C[C@@](CC(N)=O)(C2)C3`, the inhibition in data set [2] came to 47%; in data set [3] it was 23%; in data set [10], 57%; in data set [15], 0%. For the same molecule, the IC50 was 4 nM in data set [5] and greater than 100000 nM in [12]. The remaining at 0.5 h in data set [7] came to 87%.

Molecule `CC(C)(Oc1ccc(Cl)cc1)C(=O)N[C@H]1C2C[C@@H]3C[C@H]1C[C@@](c1ncc[nH]1)(C2)C3` registered an IC50 in [5] of 11 nM. For the same molecule, in data set [7], the remaining at 0.5 h turned out to be 3%.

(Values after ChEMBL document CHEMBL1137283, “Synthesis and biological evaluation of heterocycle containing adamantane 11beta-HSD1 inhibitors” (Bioorg Med Chem Lett, 2006).)
